Screening results as filed in PubChem.
Rows were chosen to be rich in hits. Some 3.7% of all compounds tested hit in one or more screens of this group.
KCNK9 block = human KCNK9 channel inhibition. 310,000 compounds, 1.2% hits. B-score at 10 µM. HEK293 KCNK9, FluxOR thallium flux fluorescence; active compounds read low;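 active = ratio B-score over 3 SD below the library mean, with starting fluorescence within 5 SD of its mean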;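 note: negative B-score means less thallium flux so channel inhibition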
KCNK3 inh = human KCNK3 channel inhibition, primary screen | O14649 | CHO-KCNK3 thallium flux, FluxOR fluorescence; active compounds read low | B-score at 10 µM | 340,000 compounds, 0.84% hits | AID 602410;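 active = B-score under library mean minus 4 SD, starting fluorescence ratio at most library mean plus 5 SD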;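 note: more negative B-score means stronger inhibition of thallium flux through KCNK3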
hERG rescue = compounds protecting human hERG from proarrhythmic drug block. Q12809. CHO-hERG, FluxOR thallium flux, dofetilide IC70 present. activation (rescue from dofetilide block), less the hit threshold, % at 10 µM. 310,000 compounds, 0.51% hits. AID 1511;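 active = activation above the mean of controls blocked by dofetilide plus 5 SD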;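 note: thallium influx through hERG after potassium depolarization seen as dye fluorescence rise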
KCNQ1 block = human KCNQ1 channel inhibition; P51787; CHO-K1 KCNQ1, FluxOR thallium flux fluorescence; active compounds read high; B-score at 10 µM; 310,000 compounds, 1.3% hits; AID 2642;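 active = compounds whose thallium flux B-score, printed positive for inhibition, exceeds three library SD while starting fluorescence stays within three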;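 note: channel opened by potassium depolarization with thallium stimulus after 20 min compound exposure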
KCNQ1 act = potentiates or activates the human KCNQ1 potassium channel | CHO-K1 KCNQ1, thallium flux FluxOR fluorescence; active compounds read high | P51787 | B-score at 10 µM | 310,000 compounds, 0.35% hits;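 active = fluorescence ratio B-score, a plate-corrected score, at least three library SD, with initial intensity B-score within 5 SD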
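System: CHO-K1 cells stably expressing KCNQ1 / Medium: assay buffer for compound exposure, DMSO matched across wells / Reagent: thallium- and potassium-containing depolarizing buffer / Compound: one concentration, matched DMSO / Incubation: 20 min compound pretreatment at room temperature / Measured by: kinetic FluxOR fluorescence, 10 s baseline plus 110 s post-stimulus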
Kir21 inh = blocks the mouse Kir2.1 inward-rectifier potassium channel | P35561 | HEK293-Kir2.1, FluxOR thallium flux fluorescence; active compounds read low | B-score at 10 µM | 310,000 compounds, 0.85% hits | AID 1672;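 active = fluorescence ratio B-score at or below minus 3 SD of library scores, with starting-brightness B-score within 2 SD, cut at about -4.2 in these data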;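 note: channel flux triggered by added potassium and thallium sulfate stimulus; B-score of peak minus minimum fluorescence over baseline after thallium stimulus; more negative B-score means stronger Kir2.1 block with less thallium influx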
Target sequence (P35561 whole entry, looked up): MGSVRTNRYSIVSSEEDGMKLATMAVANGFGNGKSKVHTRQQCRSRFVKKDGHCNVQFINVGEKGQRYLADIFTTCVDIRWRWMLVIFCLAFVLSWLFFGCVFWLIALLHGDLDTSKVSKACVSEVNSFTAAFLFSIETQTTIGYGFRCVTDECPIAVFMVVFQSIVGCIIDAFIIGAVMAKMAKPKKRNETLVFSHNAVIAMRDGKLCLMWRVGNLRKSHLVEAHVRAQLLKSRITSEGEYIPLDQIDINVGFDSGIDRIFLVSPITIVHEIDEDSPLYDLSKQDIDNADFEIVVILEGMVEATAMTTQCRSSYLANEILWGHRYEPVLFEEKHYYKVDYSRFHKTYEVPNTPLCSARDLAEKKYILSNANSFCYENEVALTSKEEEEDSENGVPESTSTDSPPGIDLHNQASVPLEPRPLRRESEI
KCNK3 inh conf = human KCNK3 channel inhibition, confirmation assay; ratio percent of control, % at 10 µM; 2,400 compounds, 99% hits; shares compounds with KCNK3 inh; CHO-KCNK3 thallium flux, FluxOR fluorescence; 0% buffer, 100% carvedilol maximal block;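 active = ratio percent of control, averaged over triplicates, above buffer control mean plus 5 SD, cut at about 64% in these data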;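 note: ratio is the fluorescence rise from min to max over baseline after thallium stimulus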
KCNK3 uninduced = counter-screen for KCNK3 inhibitors: effect in non-induced cells | shares compounds with KCNK3 inh | non-induced KCNK3 parental cells, FluxOR thallium flux; active compounds read low | thallium flux ratio (lower = more inhibition) at 10 µM | 2,400 compounds, 40% hits;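 active = thallium flux ratio, averaged over three wells, more than 5 SD below the buffer control mean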;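 note: host cells are CHO cells without KCNK3 induction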
A number is an active result; . = inactive; / = no result shown.

SMILES	KCNK9 block	KCNK3 inh	hERG rescue	KCNQ1 block	KCNQ1 act	Kir21 inh	KCNK3 inh conf	KCNK3 uninduced
CCOc1ccccc1NC(=O)N1CCc2ccccc2C1	.	-9	.	.	.	.	84	.
O=C(COc1cccc2ccccc12)N1c2ccccc2CCc2ccccc21	.	-12.7	.	.	.	.	119.7	0.151
COc1cccc(C(C(=O)NC2CCCC2)N(C(=O)c2ccco2)c2ccccc2)c1OC (stereo not drawn)	.	.	.	.	.	.	/	/
Cc1c(C(=O)OC(C)C(=O)N(C)Cc2ccccc2)oc2ccccc12 (stereo not drawn)	/	-11.7	/	/	/	/	77.3	.
CCCCn1c(N)c(N(C)C(=O)c2cc3c(F)cccc3s2)c(=O)[nH]c1=O	/	.	/	/	/	/	/	/
COc1ccc(C)cc1NC(=O)c1cccc(C(=O)Nc2cc(C)ccc2OC)c1	-8	-11	.	.	.	.	106	.
COc1ccccc1C(=O)NCCC(=O)N1CCCC(C(F)(F)F)C1 (stereo not drawn)	.	-9.51	.	.	.	.	77.3	.
CCCc1ccc2oc(C(=O)N(Cc3nccn3C)C(C)C)c(C)c2c1	.	-10.6	.	.	.	.	113.0	.
C=C1[C@@H](CCO)N(S(=O)(=O)C(C)(C)C)C[C@@H]1C	/	.	/	/	/	/	/	/
Cc1ccc(S(=O)(=O)N2CCOCC2)cc1NC(=O)COC(=O)CNC(=O)c1ccc(Cl)cc1Cl	.	-10	.	.	.	.	87	.
CCCCn1c(SCC(=O)Nc2cc(C)on2)nc2ccsc2c1=O	.	.	.	.	.	.	/	/
O=C(Nc1c[nH]c(=O)[nH]c1=O)c1ccccc1Cl	.	.	.	.	.	.	/	/
C=CCc1cccc(/C=N/NC(=O)c2ccccc2OC)c1O	-7.7	-9.5	.	.	.	.	94	.
CN1CCN(C2=C(Cl)C(=O)c3ccccc3C2=O)CC1	/	-14	/	/	/	/	160	0.057
Cc1nc(C(=O)Nc2cccc(Cl)c2)nn1-c1cc(OC(C)C)c(Cl)cc1Cl	.	-8.9	.	.	.	.	96.3	.
Cc1ccc(C)c(SCC(=O)NC(=O)NC2CCCC2)c1	/	.	/	/	/	/	/	/
CCN(CC)CC(O)COC(c1ccccc1)c1ccccc1 (stereo not drawn)	.	.	.	.	.	.	/	/
CCOc1cccc(C(=O)Nc2cccc(-c3nnc(-c4ccccc4)o3)c2)c1	.	-10.7	.	.	.	.	121.0	0.14
CCCCn1nnnc1SCC(=O)c1cc(Cl)ccc1OC	.	.	.	.	.	.	/	/
C=CCn1c(SCC(=O)N2CCN(C(=O)c3ccco3)CC2)nc2sc(CC)cc2c1=O	.	-10.7	.	.	.	.	120.3	0.146
Cc1ccc(NC(=O)c2ccc(Cl)c(S(=O)(=O)Nc3c(C)n(C)n(-c4ccccc4)c3=O)c2)cc1Cl	/	.	/	/	/	/	/	/
CCCCCCCCCCCNC(=O)c1ccoc1C	.	-8.85	.	.	.	.	96.3	.
CC(C)(C)NC(=O)C(c1ccccc1)N(C(=O)CNC(=O)c1cccs1)c1cccnc1 (stereo not drawn)	.	.	.	.	.	.	/	/
COc1ccccc1NC(=O)C(C)OC(=O)CCCc1c[nH]c2ccccc12 (stereo not drawn)	-7.25	-10.3	.	.	.	.	104.3	.
NC(N)=N/N=C/c1ccc(OCc2ccc(Cl)cc2)cc1	.	-10	.	7	.	-9.8	70	.
SMILES	KCNK9 block	KCNK3 inh	hERG rescue	KCNQ1 block	KCNQ1 act	Kir21 inh	KCNK3 inh conf	KCNK3 uninduced
CN1CN(C)C(c2ccncc2)=C1c1ccncc1	.	.	.	.	.	.	/	/
Cc1ccc(C)c(OCCC(=O)Nc2ccc3c(c2)OCO3)c1	/	.	/	/	/	/	/	/
CC1CCN(C(=O)Cn2c3ccccc3c3nc4n(c(=O)c32)CCS4)CC1	.	.	.	.	.	.	/	/
Cc1ccc(N2CCN(C(=S)c3ccc(-c4ccccc4[N+](=O)[O-])o3)CC2)cc1	.	.	.	.	.	.	/	/
CCN(CC)c1ccc(/C=N/NC(=O)c2ccoc2C)c(O)c1	.	.	.	.	.	.	/	/
O=[N+]([O-])c1cccc(CSc2ncnc3ccccc23)c1	.	-9.56	.	.	.	.	84.0	.
Cc1ccc2oc(=O)c3cc(C(=O)N4CCN(C(=O)c5ccco5)CC4)sc3c2c1	.	/	.	.	.	.	/	/
CN(Cc1cccc(Cl)c1)C(=O)C1CCC(=O)N(C2CC2)C1 (stereo not drawn)	.	.	.	.	.	.	/	/
CN(c1ccccc1)S(=O)(=O)c1ccc(NC(=O)c2nc(S(C)(=O)=O)ncc2Cl)cc1	.	-9	.	.	.	-4.5	106	0.15
CCCOC1CCCN(Cc2nc(-c3cnccn3)no2)C1 (stereo not drawn)	.	.	.	.	.	.	/	/
Cc1ccc2c(Cl)cc(Cl)c(OCC(=O)Nc3cc(S(=O)(=O)N(C)C)ccc3C)c2n1	.	-9.1	.	.	.	.	90	0.15
S=C(NCC1CCCCC1)Nc1cccnc1	.	.	.	.	.	.	/	/
CCOc1cccc(C(=O)Nc2cccc(NC(=O)c3ccco3)c2)c1	-6.8	-12	.	.	.	.	76	.
Cc1ccc(-c2cc(C(=O)Nc3cccnc3)c3ccccc3n2)s1	.	-12.4	.	.	.	.	100.3	0.133
Cc1ccccc1C(C)NS(=O)(=O)c1ccc2c(c1)OCCO2 (stereo not drawn)	/	.	/	/	/	/	/	/
CN(C)c1ccc(/C=C/C(=O)c2cc(Cl)ccc2O)cc1	.	-13	.	.	.	.	106	.
Cn1c(CN2CCOCC2)nnc1SCC(=O)Nc1cccc(C(F)(F)F)c1	.	.	.	.	.	.	/	/
Cc1cccc(C(=O)Nc2cc(NC(=O)c3cccs3)ccc2C)c1	.	-9.73	.	.	.	.	112.0	.
Cc1nn(C(C)C)c(C)c1CN1CCC(C(=O)Nc2cccc(-c3cccc(F)c3)c2)CC1	.	.	.	.	.	.	/	/
COc1ccccc1C(C)Nc1nc(-c2cccnc2)nc2ccccc12 (stereo not drawn)	.	-11.2	.	.	.	.	125.0	.
Cc1cc(C)c(C)c(OCC(O)CN2CCN(c3ccccn3)CC2)c1 (stereo not drawn)	.	.	.	.	.	.	/	/
Cc1cccc2cc(CN(Cc3ccco3)C(=O)Nc3cccc(C#N)c3)c(Cl)nc12	.	-9.3	.	6	.	.	122	0.14
